Results as given in article PMC7475184 (Heliyon, 2020).
Values after ≈ are worked out from the molar mass of the structure shown.

Columns and labels:
[1] = system: Methicillin-Resistant Staphylococcus aureus (14–2095); experiment: Antibacterial activity, microdilution method; type: cell-based; details: for MIC, MRSA: MDR clinical isolate, microdilution; for MIC: Staphylococcus aureus, MRSA, read-out: MIC, MRSA
Method in brief: (§1)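 Drug-resistant clinical isolates from a university hospital, tested by broth microdilution in Mueller Hinton medium. Test compounds at 200, 100, 50, 25, 12.5, 6.25 and 3.12 μg/mL. Levofloxacin positive control at the same concentrations; DMSO (6%–0.09%, v/v) negative control. MIC taken as the lowest concentration inhibiting bacterial growth. Three repeat experiments.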

[2] = system: Klebsiella pneumoniae producer of ESBL (14–2081); experiment: Antibacterial activity, microdilution method; type: cell-based; details: for MIC, KPPB: MDR clinical isolate, microdilution; for MIC: Klebsiella pneumoniae, read-out: MIC, KPPB
Method in brief: as §1

[3] = system: Carbapenems-resistant Acinetobacter baumannii (12–666); experiment: Antibacterial activity, microdilution method; type: cell-based; details: for MIC, CRAB: MDR clinical isolate, microdilution; for MIC: Acinetobacter baumannii, read-out: MIC, CRAB
Method in brief: as §1

[4] = system: carbapenems-resistant Klebsiella pneumoniae (OXA-48 positive); experiment: Antibacterial activity, microdilution method; type: cell-based; details: for MIC, KPRO: MDR clinical isolate, microdilution; for MIC: Klebsiella pneumoniae, read-out: MIC, KPRO
Method in brief: as §1

[5] = system: P. aeruginosa resistant to carbapenems (13–1391); experiment: Antibacterial activity, microdilution method; type: cell-based, Pseudomonas aeruginosa; details: for MIC, PARC: MDR clinical isolate, microdilution; for MIC: Pseudomonas aeruginosa, read-out: MIC, PARC
Method in brief: as §1

[6] = system: carbapenems-resistant Klebsiella pneumoniae NDM-1+ (14–3335); experiment: Antibacterial activity, microdilution method; type: cell-based; details: for MIC, KPNDM-1+: MDR clinical isolate, microdilution; for MIC: Klebsiella pneumoniae, read-out: MIC, KPNDM-1+
Method in brief: as §1

[7] = system: Linezolid-resistant Staphylococcus epidermidis (14–583); experiment: Antibacterial activity, microdilution method; type: cell-based; details: for MIC, LRSE: MDR clinical isolate, microdilution; for MIC: Staphylococcus epidermidis, read-out: MIC, LRSE
Method in brief: as §1

[8] = system: Escherichia coli producing extended-spectrum beta-lactamase (14–2081); experiment: Antibacterial activity, microdilution method; type: cell-based; details: for MIC, ECPB: MDR clinical isolate, microdilution; for MIC: Escherichia coli, read-out: MIC, ECPB
Method in brief: as §1

[9] = system: Vancomycin-resistant Enterococcus faecium (10–984); experiment: Antibacterial activity, microdilution method; type: cell-based; details: for MIC, VREF: MDR clinical isolate, microdilution; for MIC: Enterococcus faecium, read-out: MIC, VREF
Method in brief: as §1

HeLa (cervical) cells = experiment: Cytotoxic activity, Cell Titer 96 proliferation kit; type: cell-based, human; details: for IC50, Hela: HeLa cells; for IC50: Homo sapiens, HeLa, read-out: IC50, Hela
Method in brief: (§2)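 Cells grown in DMEM with 10% fetal bovine serum and 2 mM glutamine at 37 °C under 5% CO2. Test compounds at 100, 10, 1, 0.1 and 0.01 μg/mL for a dose-response curve. Viability read with a Cell Titer 96 aqueous kit by absorbance at 450 nm. Paclitaxel reference. Triplicates in three independent experiments; IC50 by regression analysis.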

[10] = system: HepG2 (hepatocellular) cells; experiment: as above; type: cell-based, human; details: for IC50, HepG2: HepG2 cells; for IC50: Homo sapiens, HepG2, read-out: IC50, HepG2
Method in brief: as §2

[11] = system: immortalized human hepatocytes (IHH); type: cell-based; details: for IC50, IHH: non-cancerous control cells IHH; for IC50: Homo sapiens, Hepatocyte, read-out: IC50, IHH
Method in brief: as §2

A549 (lung) cells = experiment: Cytotoxic activity, Cell Titer 96 proliferation kit; type: cell-based, human; details: for IC50, A549: A549 cells; for IC50: Homo sapiens, A549, read-out: IC50, A549
Method in brief: as §2

PC3 (prostate) cells = experiment: Cytotoxic activity, Cell Titer 96 proliferation kit; type: cell-based, human; details: for IC50, PC3: PC3 cells; for IC50: Homo sapiens, PC-3, read-out: IC50, PC3
Method in brief: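 PC3 cells kept in RPMI-1640 at 37 °C under 5% CO2. Dose-response over 100, 10, 1, 0.1 and 0.01 μg/mL test compound. Viability measured with a Cell Titer 96 aqueous kit by absorbance at 450 nm. Paclitaxel reference. Triplicates in three independent experiments; IC50 derived by regression analysis.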

[12] = system: Hep3B (hepatocellular) cells; experiment: Cytotoxic activity, Cell Titer 96 proliferation kit; type: cell-based, human; details: for IC50, Hep3B: Hep3B cells; for IC50: Homo sapiens, Hep3B, read-out: IC50, Hep3B
Method in brief: as §2

MCF7 (breast) cells = experiment: as above; type: cell-based, human
Method in brief: as §2

[13] = system: hepatocellular carcinoma lines; experiment: Selectivity Index on hepatocellular carcinoma lines versus IHH; type: cell-based, human; details: HepG2 and Hep3B versus IHH
P. aeruginosa = details: Vernonia auriculifera screening; ref Kiplimo et al., 2011; cited from earlier work

SMILES: CCCCCCCCCCCCCCCCCCCCCCCC(=O)OCC(COC(C)=O)OC(C)=O (stereo not drawn) [2Ac, 3-(tetracosanoyloxy) propane-1,2-diyl diacetate]
- MIC, MRSA [1]: >200 µg/mL
- MIC, KPPB [2]: >200 µg/mL
- MIC, CRAB [3]: 100 µg/mL
- MIC, KPRO [4]: >200 µg/mL
- MIC, PARC [5]: 200 µg/mL
- MIC, KPNDM-1+ [6]: 200 µg/mL
- MIC, LRSE [7]: 200 µg/mL
- MIC, ECPB [8]: >200 µg/mL
- MIC, VREF [9]: 200 µg/mL

SMILES: CC[C@H](CC[C@@H](C)[C@H]1CC[C@H]2[C@@H]3CC=C4C[C@@H](O[C@@H]5O[C@H](COC(C)=O)[C@@H](OC(C)=O)[C@H](OC(C)=O)[C@H]5OC(C)=O)CC[C@]4(C)[C@H]3CC[C@]12C)C(C)C [3Ac, β-sitosteryl β-D-tetraacetyl glucopyranoside]
- IC50, Hela (HeLa (cervical) cells): 63 ± 7 µg/mL (≈ 84.6 µM)
- IC50, HepG2 [10]: 50 ± 3 µg/mL (≈ 67.1 µM)
- MIC, MRSA [1]: >200 µg/mL
- IC50, IHH [11]: 78 ± 7 µg/mL (≈ 105 µM)
- IC50, A549 (A549 (lung) cells): 87 ± 8 µg/mL (≈ 117 µM)
- MIC, KPPB [2]: >200 µg/mL
- MIC, CRAB [3]: 200 µg/mL (≈ 268 µM)
- MIC, KPRO [4]: 200 µg/mL (≈ 268 µM)
- MIC, PARC [5]: 200 µg/mL (≈ 268 µM)
- IC50, PC3 (PC3 (prostate) cells): 43 ± 4 µg/mL (≈ 57.7 µM)
- MIC, KPNDM-1+ [6]: >200 µg/mL
- MIC, LRSE [7]: >200 µg/mL
- MIC, ECPB [8]: >200 µg/mL
- IC50, Hep3B [12]: 49 ± 4 µg/mL (≈ 65.8 µM)
- MIC, VREF [9]: 200 µg/mL (≈ 268 µM)

SMILES: CC(=O)OC[C@H]1O[C@@H](O[C@H]2CC[C@]3(C)[C@H]4CC=C5[C@@H]6[C@@H](C)[C@H](C)CC[C@]6(C)CC[C@@]5(C)[C@]4(C)CC[C@H]3C2(C)C)[C@H](OC(C)=O)[C@@H](OC(C)=O)[C@@H]1OC(C)=O [4Ac, α-amyrin tetraacetyl 3-O-β-D-glucopyranoside]
- IC50, Hela (HeLa (cervical) cells): >100 µg/mL
- IC50, HepG2 [10]: >100 µg/mL
- IC50, IHH [11]: >100 µg/mL
- IC50, A549 (A549 (lung) cells): >100 µg/mL
- IC50, PC3 (PC3 (prostate) cells): >100 µg/mL
- IC50, MCF7 (MCF7 (breast) cells): >100 µg/mL
- IC50, Hep3B [12]: >100 µg/mL

SMILES: CC(=O)O[C@H]1C(=O)[C@@]2(C)[C@H]([C@H](OC(=O)c3ccccc3)[C@]3(O)C[C@H](OC(=O)[C@H](O)[C@@H](NC(=O)c4ccccc4)c4ccccc4)C(C)=C1C3(C)C)[C@]1(OC(C)=O)CO[C@@H]1C[C@@H]2O [Paclitaxel, reference compound]
- IC50 (HeLa (cervical) cells): 0.00478 µg/mL (≈ 0.0056 µM)
- IC50 [10]: 0.064 µg/mL (≈ 0.0749 µM)
- IC50 [11]: 0.0794 µg/mL (≈ 0.093 µM)
- IC50 (A549 (lung) cells): 5.12 ng/mL (≈ 0.006 µM)
- IC50 (PC3 (prostate) cells): 0.0102 µg/mL (≈ 0.0119 µM)
- IC50 [12]: 0.033 µg/mL (≈ 0.0386 µM)

SMILES: CCCCCCCCCCCCCCCCCCCCCCCC(=O)OCC(O)CO (stereo not drawn) [compound 2, 2,3-dihydroxypropyl tetracosanoate]
- IC50 (HeLa (cervical) cells): 82 ± 8 µg/mL (≈ 185 µM)
- Selectivity Index (SI) on hepatocellular carcinoma lines [13]: greater than 1
- IC50 [10]: 75 ± 6 µg/mL (≈ 169 µM)
- MIC [1]: > 200 µg/mL
- IC50 [11]: 100 µg/mL (≈ 226 µM)
- IC50 (A549 (lung) cells): > 100000 ng/mL
- MIC [2]: > 200 µg/mL
- MIC [3]: 200 µg/mL (≈ 452 µM)
- MIC [4]: 200 µg/mL (≈ 452 µM)
- MIC [5]: 200 µg/mL (≈ 452 µM)
- IC50 (PC3 (prostate) cells): 75 ± 5 µg/mL (≈ 169 µM)
- MIC [6]: 200 µg/mL (≈ 452 µM)
- MIC [7]: 200 µg/mL (≈ 452 µM)
- MIC [8]: > 200 µg/mL
- IC50 [12]: 73 ± 7 µg/mL (≈ 165 µM)
- MIC [9]: 200 µg/mL (≈ 452 µM)

SMILES: C[C@H]1COc2c(N3CCN(C)CC3)c(F)cc3c(=O)c(C(=O)O)cn1c23 [levofloxacin, reference compound]
- MIC [1]: 12.5 µg/mL (≈ 34.6 µM)
- MIC [2]: > 50 µg/mL
- MIC [3]: 12.5 µg/mL (≈ 34.6 µM)
- MIC [4]: > 50 µg/mL
- MIC [5]: 12.5 µg/mL (≈ 34.6 µM)
- MIC [6]: > 50 µg/mL
- MIC [7]: 6.25 µg/mL (≈ 17.3 µM)
- MIC [8]: 12.5 µg/mL (≈ 34.6 µM)
- MIC [9]: 12.5 µg/mL (≈ 34.6 µM)

SMILES: C[C@H]1[C@H](C)CC[C@]2(C)CC[C@]3(C)C(=CC[C@@H]4[C@@]5(C)CC[C@H](O)C(C)(C)[C@@H]5CC[C@]43C)[C@H]12 [α-amyrin]
- MIC, P. aeruginosa (P. aeruginosa): 1000 µg/mL (≈ 2340 µM)
